In brackets after ≈: the same amount, converted by molar mass.
system: Micrococcus flavus; assay: Antibacterial activity against Micrococcus flavus ATCC 10240 treated for 24 hrs followed by sub-cultivated for 72 hrs by micro dilution method; format: functional; settings: not given
How it was run: (§1)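 2 µl from each well was serially subcultured into 100 µl fresh broth per well and incubated a further 72 h. MBC is the lowest concentration with no visible growth, taken as 99.5% killing of the original inoculum. Streptomycin and ampicillin were the positive controls.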

Structure (SMILES) | MBC [µM]
CCCNc1nnc(Cc2cc(OC)c(OC)cc2S(=O)(=O)N(C)C)s1 | 500 (≈ 200 µg/mL)

system: Salmonella typhimurium; assay: Antibacterial activity against Salmonella Typhimurium ATCC 13311 treated for 24 hrs followed by sub-cultivated for 72 hrs by micro dilution method; format: functional, Salmonella enterica subsp. enterica serovar Typhimurium; settings: Salmonella enterica; how it was run: as §1

Structure (SMILES) | MBC [µM]
CCCNc1nnc(Cc2cc(OC)c(OC)cc2S(=O)(=O)N(C)C)s1 | 500 (≈ 200 µg/mL)

system: Fulvia fulva; assay: Antifungal activity against Fulvia fulva treated for 72 hrs followed by sub-cultivated for 5 days by serial dilution method; format: functional; settings: not given
How it was run: (§2)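 MFC obtained after the 72 h, 28 °C malt-broth microdilution (spore inoculum about 1.0 × 10^5 per well, compounds from 1 mg/ml DMSO). 2 µl was serially subcultured into 100 µl broth per well and incubated a further 5 days at 28 °C. MFC is the lowest concentration with no visible growth, taken as 99.5% killing of the original inoculum.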

Structure (SMILES) | MFC [µM]
CCCNc1nnc(Cc2cc(OC)c(OC)cc2S(=O)(=O)N(C)C)s1 | 130 (≈ 52.1 µg/mL)

system: Listeria monocytogenes; assay: Antibacterial activity against Listeria monocytogenes NCTC 7973 treated for 24 hrs followed by sub-cultivated for 72 hrs by micro dilution method; format: functional; settings: not given; how it was run: as §1

Structure (SMILES) | MBC [µM]
CCCNc1nnc(Cc2cc(OC)c(OC)cc2S(=O)(=O)N(C)C)s1 | 500 (≈ 200 µg/mL)

system: Salmonella typhimurium; assay: Antibacterial activity against Salmonella Typhimurium ATCC 13311 after 24 hrs by micro dilution method; format: functional, Salmonella enterica subsp. enterica serovar Typhimurium; settings: Salmonella enterica, ATCC 13311, 24 h
How it was run: (§3)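 Microdilution MIC in 96-well plates. Bacterial suspensions adjusted in sterile saline to 1.0 × 10^5 CFU/ml, giving 1.0 × 10^4 cfu per well in LB broth. Compounds tested at up to 1 mg/ml. Plates incubated 24 h. MIC taken as the lowest concentration with no visible growth under a binocular microscope. OD at 655 nm was also read against a blank and the positive control. Streptomycin and ampicillin were the positive controls.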

Structure (SMILES) | MIC [µM]
CCCNc1nnc(Cc2cc(OC)c(OC)cc2S(=O)(=O)N(C)C)s1 | 250 (≈ 100 µg/mL)

system: Bacillus cereus; assay: Antibacterial activity against Bacillus cereus clinical isolate treated for 24 hrs followed by sub-cultivated for 72 hrs by micro dilution method; format: functional; settings: not given; how it was run: as §1

Structure (SMILES) | MBC [µM]
CCCNc1nnc(Cc2cc(OC)c(OC)cc2S(=O)(=O)N(C)C)s1 | 500 (≈ 200 µg/mL)

system: Fulvia fulva; assay: Antifungal activity against Fulvia fulva after 72 hrs by serial dilution method; format: functional; settings: not given
How it was run: (§4)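 Modified microdilution MIC. Spores were washed from malt agar cultures with sterile 0.85% saline containing 0.1% Tween 80 and adjusted to about 1.0 × 10^5 per 100 µl well in malt broth. Compounds were dissolved in DMSO (1 mg/ml). Plates incubated 72 h at 28 °C. MIC is the lowest concentration with no visible growth under a binocular microscope. Bifonazole and ketoconazole were the references.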

Structure (SMILES) | MIC [µM]
CCCNc1nnc(Cc2cc(OC)c(OC)cc2S(=O)(=O)N(C)C)s1 | 60 (≈ 24 µg/mL)

system: Pseudomonas aeruginosa; assay: Antibacterial activity against Pseudomonas aeruginosa ATCC 27853 treated for 24 hrs followed by sub-cultivated for 72 hrs by micro dilution method; format: functional; settings: not given; how it was run: as §1

Structure (SMILES) | MBC [µM]
CCCNc1nnc(Cc2cc(OC)c(OC)cc2S(=O)(=O)N(C)C)s1 | 500 (≈ 200 µg/mL)

system: Pseudomonas aeruginosa; assay: Antibacterial activity against Pseudomonas aeruginosa ATCC 27853 after 24 hrs by micro dilution method; format: functional; settings: ATCC 27853, 24 h; how it was run: as §3

Structure (SMILES) | MIC [µM]
CCCNc1nnc(Cc2cc(OC)c(OC)cc2S(=O)(=O)N(C)C)s1 | 500 (≈ 200 µg/mL)

system: Escherichia coli; assay: Antibacterial activity against Escherichia coli ATCC 35210 after 24 hrs by micro dilution method; format: functional; settings: ATCC 35210, 24 h; how it was run: as §3

Structure (SMILES) | MIC [µM]
CCCNc1nnc(Cc2cc(OC)c(OC)cc2S(=O)(=O)N(C)C)s1 | 250 (≈ 100 µg/mL)

system: Aspergillus versicolor; assay: Antifungal activity against Aspergillus versicolor ATCC 11730 treated for 72 hrs followed by sub-cultivated for 5 days by serial dilution method; format: functional; settings: not given; how it was run: as §2

Structure (SMILES) | MFC [µM]
CCCNc1nnc(Cc2cc(OC)c(OC)cc2S(=O)(=O)N(C)C)s1 | 500 (≈ 200 µg/mL)

system: Trichoderma viride; assay: Antifungal activity against Trichoderma viride IAM 5061 treated for 72 hrs followed by sub-cultivated for 5 days by serial dilution method; format: functional; settings: not given; how it was run: as §2

Structure (SMILES) | MFC [µM]
CCCNc1nnc(Cc2cc(OC)c(OC)cc2S(=O)(=O)N(C)C)s1 | 130 (≈ 52.1 µg/mL)

system: Aspergillus niger; assay: Antifungal activity against Aspergillus niger ATCC 6275 treated for 72 hrs followed by sub-cultivated for 5 days by serial dilution method; format: functional; settings: not given; how it was run: as §2

Structure (SMILES) | MFC [µM]
CCCNc1nnc(Cc2cc(OC)c(OC)cc2S(=O)(=O)N(C)C)s1 | 130 (≈ 52.1 µg/mL)

system: Aspergillus niger; assay: Antifungal activity against Aspergillus niger ATCC 6275 after 72 hrs by serial dilution method; format: functional; settings: ATCC 6275, 72 h; how it was run: as §4

Structure (SMILES) | MIC [µM]
CCCNc1nnc(Cc2cc(OC)c(OC)cc2S(=O)(=O)N(C)C)s1 | 60 (≈ 24 µg/mL)

system: Enterobacter cloacae; assay: Antibacterial activity against Enterobacter cloacae human isolate after 24 hrs by micro dilution method; format: functional; settings: not given; how it was run: as §3

Structure (SMILES) | MIC [µM]
CCCNc1nnc(Cc2cc(OC)c(OC)cc2S(=O)(=O)N(C)C)s1 | 500 (≈ 200 µg/mL)

system: Staphylococcus aureus; assay: Antibacterial activity against Staphylococcus aureus ATCC 6538 treated for 24 hrs followed by sub-cultivated for 72 hrs by micro dilution method; format: functional; settings: not given; how it was run: as §1

Structure (SMILES) | MBC [µM]
CCCNc1nnc(Cc2cc(OC)c(OC)cc2S(=O)(=O)N(C)C)s1 | 500 (≈ 200 µg/mL)

system: Aspergillus flavus; assay: Antifungal activity against Aspergillus flavus ATCC 9643 treated for 72 hrs followed by sub-cultivated for 5 days by serial dilution method; format: functional; settings: not given; how it was run: as §2

Structure (SMILES) | MFC [µM]
CCCNc1nnc(Cc2cc(OC)c(OC)cc2S(=O)(=O)N(C)C)s1 | 250 (≈ 100 µg/mL)

system: Penicillium ochrochloron; assay: Antifungal activity against Penicillium ochrochloron ATCC 9112 after 72 hrs by serial dilution method; format: functional; settings: ATCC 9112, 72 h; how it was run: as §4

Structure (SMILES) | MIC [µM]
CCCNc1nnc(Cc2cc(OC)c(OC)cc2S(=O)(=O)N(C)C)s1 | 130 (≈ 52.1 µg/mL)

system: Aspergillus fumigatus; assay: Antifungal activity against Aspergillus fumigatus human isolate treated for 72 hrs followed by sub-cultivated for 5 days by serial dilution method; format: functional; settings: not given; how it was run: as §2

Structure (SMILES) | MFC [µM]
CCCNc1nnc(Cc2cc(OC)c(OC)cc2S(=O)(=O)N(C)C)s1 | 250 (≈ 100 µg/mL)

system: Aspergillus versicolor; assay: Antifungal activity against Aspergillus versicolor ATCC 11730 after 72 hrs by serial dilution method; format: functional; settings: ATCC 11730, 72 h; how it was run: as §4

Structure (SMILES) | MIC [µM]
CCCNc1nnc(Cc2cc(OC)c(OC)cc2S(=O)(=O)N(C)C)s1 | 250 (≈ 100 µg/mL)

system: Micrococcus flavus; assay: Antibacterial activity against Micrococcus flavus ATCC 10240 after 24 hrs by micro dilution method; format: functional; settings: ATCC 10240, 24 h; how it was run: as §3

Structure (SMILES) | MIC [µM]
CCCNc1nnc(Cc2cc(OC)c(OC)cc2S(=O)(=O)N(C)C)s1 | 250 (≈ 100 µg/mL)

system: Penicillium ochrochloron; assay: Antifungal activity against Penicillium ochrochloron ATCC 9112 treated for 72 hrs followed by sub-cultivated for 5 days by serial dilution method; format: functional; settings: not given; how it was run: as §2

Structure (SMILES) | MFC [µM]
CCCNc1nnc(Cc2cc(OC)c(OC)cc2S(=O)(=O)N(C)C)s1 | 250 (≈ 100 µg/mL)

system: Escherichia coli; assay: Antibacterial activity against Escherichia coli ATCC 35210 treated for 24 hrs followed by sub-cultivated for 72 hrs by micro dilution method; format: functional; settings: not given; how it was run: as §1

Structure (SMILES) | MBC [µM]
CCCNc1nnc(Cc2cc(OC)c(OC)cc2S(=O)(=O)N(C)C)s1 | 250 (≈ 100 µg/mL)

system: Bacillus cereus; assay: Antibacterial activity against Bacillus cereus clinical isolate after 24 hrs by micro dilution method; format: functional; settings: not given; how it was run: as §3

Structure (SMILES) | MIC [µM]
CCCNc1nnc(Cc2cc(OC)c(OC)cc2S(=O)(=O)N(C)C)s1 | 250 (≈ 100 µg/mL)

system: Talaromyces funiculosus; assay: Antifungal activity against Penicillium funiculosum ATCC 36839 after 72 hrs by serial dilution method; format: functional; settings: ATCC 36839, 72 h; how it was run: as §4

Structure (SMILES) | MIC [µM]
CCCNc1nnc(Cc2cc(OC)c(OC)cc2S(=O)(=O)N(C)C)s1 | 130 (≈ 52.1 µg/mL)

system: Trichoderma viride; assay: Antifungal activity against Trichoderma viride IAM 5061 after 72 hrs by serial dilution method; format: functional; settings: IAM 5061, 72 h; how it was run: as §4

Structure (SMILES) | MIC [µM]
CCCNc1nnc(Cc2cc(OC)c(OC)cc2S(=O)(=O)N(C)C)s1 | 60 (≈ 24 µg/mL)

system: Talaromyces funiculosus; assay: Antifungal activity against Penicillium funiculosum ATCC 36839 treated for 72 hrs followed by sub-cultivated for 5 days by serial dilution method; format: functional; settings: not given; how it was run: as §2

Structure (SMILES) | MFC [µM]
CCCNc1nnc(Cc2cc(OC)c(OC)cc2S(=O)(=O)N(C)C)s1 | 250 (≈ 100 µg/mL)

system: Enterobacter cloacae; assay: Antibacterial activity against Enterobacter cloacae human isolate treated for 24 hrs followed by sub-cultivated for 72 hrs by micro dilution method; format: functional; settings: not given; how it was run: as §1

Structure (SMILES) | MBC [µM]
CCCNc1nnc(Cc2cc(OC)c(OC)cc2S(=O)(=O)N(C)C)s1 | 500 (≈ 200 µg/mL)

system: Listeria monocytogenes; assay: Antibacterial activity against Listeria monocytogenes NCTC 7973 after 24 hrs by micro dilution method; format: functional; settings: NCTC 7973, 24 h; how it was run: as §3

Structure (SMILES) | MIC [µM]
CCCNc1nnc(Cc2cc(OC)c(OC)cc2S(=O)(=O)N(C)C)s1 | 500 (≈ 200 µg/mL)

system: Aspergillus fumigatus; assay: Antifungal activity against Aspergillus fumigatus human isolate after 72 hrs by serial dilution method; format: functional; settings: not given; how it was run: as §4

Structure (SMILES) | MIC [µM]
CCCNc1nnc(Cc2cc(OC)c(OC)cc2S(=O)(=O)N(C)C)s1 | 130 (≈ 52.1 µg/mL)

system: Aspergillus flavus; assay: Antifungal activity against Aspergillus flavus ATCC 9643 after 72 hrs by serial dilution method; format: functional; settings: ATCC 9643, 72 h; how it was run: as §4

Structure (SMILES) | MIC [µM]
CCCNc1nnc(Cc2cc(OC)c(OC)cc2S(=O)(=O)N(C)C)s1 | 130 (≈ 52.1 µg/mL)

system: Staphylococcus aureus; assay: Antibacterial activity against Staphylococcus aureus ATCC 6538 after 24 hrs by micro dilution method; format: functional; settings: ATCC 6538, 24 h; how it was run: as §3

Structure (SMILES) | MIC [µM]
CCCNc1nnc(Cc2cc(OC)c(OC)cc2S(=O)(=O)N(C)C)s1 | 500 (≈ 200 µg/mL)

— ChEMBL document CHEMBL1944580, “Synthesis of novel sulfonamide-1,2,4-triazoles, 1,3,4-thiadiazoles and 1,3,4-oxadiazoles, as potential antibacterial and antifungal agents. Biological evaluation and conformational analysis studies” (2012)
